Hits are enriched below; roughly 2.4% of the tested compounds scored in any of these assays.
STAT3 inh-1 = reduces IL-6 driven STAT3 reporter signal. U3A cells, IL-6 STAT3-luciferase reporter, luminescence; host cell line lacks STAT1. inhibition, % at 5.5 µM. actives 0.89% (n = 190,000). AID 862;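 active = inhibition above the mean inhibition across all screened compounds plus 3 SD, cut at about 44% in these data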;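 also: 0% = DMSO only wells and 100% = 100 µM nifuroxazide control wells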
MT stabilizer = microtubule stabilizers in HeLa cells; % tubulin-high responders, % at 10 µM; HeLa tubulin immunostaining HCS, 24 h; share of cells brighter than vehicle mean+2SD; actives 0.83% (n = 200,000);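 active = plate Z-score above 3 for both tubulin-high and condensed-nucleus cell shares, with cell loss under 80%, at 10 µM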;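 also: anti alpha tubulin signal scored within the nucleus-defined area of each cell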
STAT3 act = STAT3 signaling activation | U3A cells, IL-6 STAT3-luciferase reporter, luminescence; 100% = signal with IL-6 EC80 alone | activation (% of control), % at 5.6 µM | actives 0.91% (n = 190,000) | AID 871;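 active = activation above the screen-wide mean of compound activation plus 3 SD, cut at about 130% in these data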;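 also: 0% = background luminescence of wells with medium and substrate only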
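Material: STAT1-lacking human U3A cells, STAT3 luciferase reporter | Benchmarks: IL-6-only wells as 100% reference | Probe or stimulus: IL-6 (33 ng/mL) | Timing: Compound 1 h, then IL-6 6 h at 37 °C | Detection: Luminescence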
STAT1 blocker = inhibitors of IFN-gamma induced STAT1 signaling. actives 0.35% (n = 200,000). inhibition, % at 5.5 µM. NIH 3T3 STAT1-luciferase reporter, luminescence;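 active = inhibition above a set limit, the mean inhibition across all tested compounds plus 3 SD, cut at about 34% in these data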;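 also: 0% = IFN-gamma with DMSO and 100% = IFN-gamma with 300 µM nifuroxazide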
bCat nuc transl = alters nuclear translocation of beta-catenin in HeLa cells. immunofluorescence imaging. nuclear translocation activity, % at 5 µM. actives 0.3% (n = 190,000). AID 1665;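 active = nuclear translocation activity above 50% at 5 µM, with a well cell count of 50 or more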;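 also: per-cell ratio of nuclear to cytoplasmic median beta-catenin stain intensity; plate controls were DMSO negative control for no effect and GSK-3 inhibitor IX positive control for full effect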
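Test system: human HeLa cells, native beta-catenin. Compound dosing: 5 µM primary single dose, 0.1% DMSO, 0.02–20 µM confirmation series. Incubation: compound exposure 24 h at 37°C. Detection: beta-catenin immunostaining with DAPI counterstain, 20x imaging, 6 fields/well. Read-out basis: Nuclear/cytoplasmic beta-catenin signal ratio, % activation.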
STAT3 inh-2 = confirmation of STAT3 signaling inhibitors | shares compounds with STAT3 inh-1 | AID 1265 | U3A cells, IL-6 STAT3 luciferase reporter, luminescence; cell line lacks STAT1 | actives 45% (n = 1,200) | inhibition, % at 5.7 µM;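 active = inhibition above the hit cutoff computed for the primary STAT3 screen, cut at about 44% in these data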;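 also: 0% = IL-6 plus DMSO and 100% = IL-6 plus nifuroxazide control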
NFkB inh STAT3ct = inhibits NF-kappaB, counter-screen to STAT3 inhibitors. shares compounds with STAT3 inh-1. actives 36% (n = 1,200). inhibition, % at 5.7 µM. AID 1308. HEK293T NF-kB luciferase reporter, TNF-alpha induced;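 active = inhibition above the mean of solvent-only control wells plus 3 SD, cutoff set per campaign, cut at about 13% in these data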;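 also: 0% = TNF-alpha with DMSO and 100% = TNF-alpha with MG high control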
STAT1 inh STAT3c = counter-screen for STAT3 inhibitors: STAT1 inhibition; inhibition, % at 5.7 µM; shares compounds with STAT3 inh-1; AID 1317; actives 27% (n = 1,200); NIH 3T3 STAT1-luciferase reporter, IFN-gamma induced, luminescence;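 active = inhibition above the mean plus 3 SD of solvent-only control wells, limit set per screening run, cut at about 16% in these data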;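 also: 0% = DMSO with IFN-gamma and 100% = nifuroxazide control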
* = called active by the depositor; · = no result shown.

SMILES	STAT3 inh-1	MT stabilizer	STAT3 act	STAT1 blocker	bCat nuc transl	STAT3 inh-2	NFkB inh STAT3ct	STAT1 inh STAT3c
Cc1ccc(S(=O)(=O)NCc2ccncc2)c(C)c1C	81*	2	32	29	0	82*	26*	14
O=C1c2ccccc2NC2(CCCC2)N1O	2	3	105	3	·	·	·	·
Cc1cccc(NC(=O)c2ccc3c(Cl)c4c(nc3c2)CCCC4)n1	64*	6	51	-52	-2	25	-7	-112
CC(C)(C)N(Cc1ccccc1)C(=O)COC(=O)c1cccc([N+](=O)[O-])c1	8	4	99	-3	-1	·	·	·
COCC(=O)Nc1c(C(=O)Nc2ccccc2OC)oc2ccccc12	10	2	96	-12	-1	·	·	·
COc1ccc(-n2nc3ccccc3n2)cc1	-8	12	109	-18	-6	·	·	·
COc1cccc(NC(=O)N2CCN(c3nnnn3-c3ccccc3)CC2)c1	6	2	102	7	-1	·	·	·
Cn1c(N/N=C/c2cc3ccccc3nc2Cl)nc2ccccc21	53*	3	56	-1	0	28	25*	10
O=C(NC1CCCCC1)C1Cc2ccccc2CN1S(=O)(=O)c1ccc(F)cc1 (stereo unspecified)	-7	4	107	-1	-3	·	·	·
COc1ccc(C(=O)Nc2ccc(-c3cn4ccsc4n3)cc2)cc1S(=O)(=O)N1CCOCC1	32	1	79	12	-6	·	·	·
CCCOc1ccc(-c2nc[nH]c2[N+](=O)[O-])cc1	4	1	101	0	-4	·	·	·
CCN(CC(=O)Nc1ccccc1SC)Cc1nc2ccccc2c(=O)[nH]1	·	·	·	·	2	·	·	·
CC1CCN(S(=O)(=O)c2ccc3c(c2)oc(=O)n3CC(=O)NCc2ccc3c(c2)OCO3)CC1	44*	6	68	12	·	38	10	17*
CCOC(=O)Nc1sc(C)nc1-c1ccccc1	6	3	97	-5	-5	·	·	·
CCCCOC(=O)c1[nH]c2c(c1C)C(=O)CC(c1cc(OC)c(OC)c(OC)c1)C2 (stereo unspecified)	53*	6	57	23	-1	63*	23*	24*
O=C(CSc1ccc2ccccc2c1)Nc1nc2ccccc2[nH]1	-1	4	101	5	-3	·	·	·
Cc1cccc(NC(=O)c2onc3c2CCCC3)n1	71*	4	42	-22	·	55*	18*	-23
CCCSc1nc2c3c(sc2c(=O)[nH]1)CC(C)(CC)OC3 (stereo unspecified)	-2	3	107	-8	-1	·	·	·
Cc1c(C(=O)NC(=S)Nc2ccc3c4c(cccc24)CC3)cccc1[N+](=O)[O-]	19	6	91	1	2	·	·	·
O=C(Nc1ccc(S(=O)(=O)N2CCOCC2)cc1)c1ccc(CN2CCc3ccccc3C2)cc1	83*	2	36	31	2	88*	42*	33*
COc1cccc(OC)c1C(=O)NNC(=O)c1cccc(COc2ccc3c(c2)CCC3)c1	53*	1	55	26	-3	35	23*	21*
COc1ccc(Nc2nc(-c3cccs3)cs2)c(OC)c1	-8	3	110	-70	·	·	·	·
CC(C)CC(=O)Nc1ccc(-c2cn3ccsc3n2)cc1	46*	2	65	-4	·	20	-20	-45
CCOC(=O)/C=c1\s/c(=C\c2ccc(C(=O)OC)cc2)c(=O)n1CC(=O)Nc1ccccc1	2	4	100	-1	0	·	·	·
Cc1sc(NC(=O)c2ccco2)c(C(c2cccnc2)N2CCC(C)CC2)c1C (stereo unspecified)	68*	3	45	9	-2	67*	16*	-1
SMILES	STAT3 inh-1	MT stabilizer	STAT3 act	STAT1 blocker	bCat nuc transl	STAT3 inh-2	NFkB inh STAT3ct	STAT1 inh STAT3c
O=[N+]([O-])c1ccc(O)c(C2=NNC(c3ccccc3F)C2)c1 (stereo unspecified)	·	·	·	·	0	·	·	·
N#Cc1c(NC(=O)CSc2ncn[nH]2)sc2c1CCCCC2	71*	5	44	30	·	68*	30*	-1
O=C(COC(=O)C1CC(O)CN1C(=O)Oc1ccccc1)c1ccc(Br)cc1 (stereo unspecified)	-8	3	105	-1	0	·	·	·
Cc1ccc(NC(=O)COc2ccccc2[N+](=O)[O-])nc1	51*	3	60	5	1	18	-25	-95
Nc1c(C(=O)N/N=C/c2ccc([N+](=O)[O-])cc2)sc2nnc(-c3ccccc3)c(-c3ccccc3)c12	·	·	·	·	0	·	·	·
CC(C)(C)C(=O)Nc1ccc(-c2cn3ccsc3n2)cc1	72*	3	43	31	2	42	-2	-21
CCOC(=O)c1[nH]c2ccc(OC)cc2c1NC(=O)c1nonc1C	19	2	88	0	-1	·	·	·
CC(=O)Nc1ccc(N/C=C/C(=O)c2ccco2)cc1	4	2	96	-45	·	·	·	·
O=C(Nc1nc2ccccc2[nH]1)c1ccc([N+](=O)[O-])cc1	55*	3	56	-19	0	16	-19	-92
CNc1nnc(-c2ccc(N(C)C)cc2)s1	53*	2	57	15	-1	19	-10	-57
Cc1ccccc1Nc1nc(N)nc(COC(=O)c2cccn2C)n1	-6	2	114	-46	-1	·	·	·
CC1CCc2nc(NC(=O)C3CC3)sc2C1 (stereo unspecified)	-3	2	107	-22	-1	·	·	·
CSCC[C@H](NC(=O)Nc1ccc(OC(F)(F)F)cc1)C(=O)O	·	·	·	·	-3	·	·	·
O=C(COc1ccccc1[N+](=O)[O-])Nc1ccc(Br)cc1	·	·	·	·	0	·	·	·
COc1ccc(-n2ncc3c(NC(C)C)ncnc32)cc1	56*	4	55	-56	-4	14	-39	-146
NC(=O)c1ccccc1N/C=C/C(=O)c1ccccc1	49*	3	61	9	0	17	-23	-132
Cc1cc(C)c(S(=O)(=O)NCc2ccncc2)c(C)c1	75*	1	38	27	7	74*	27*	23*
O=C(COc1ccc2ccccc2c1)Nc1nccs1	78*	2	39	17	0	39	-18	-72
COc1ccc(N=c2scc(-c3ccc(OC)cc3)n2CCO)cc1	52*	1	60	-3	-1	29	-2	-10
Cc1ccc(C)c(N2CCN(C(=O)Nc3ccc4c(c3)N(C)C(=O)CS4)CC2)c1	45*	3	65	34	0	37	15*	20*
